The source made the active and inactive calls. The rule behind the calls is not given here.
Tests used:
[1] = system: Radical scavenging activity; test: Antioxidant activity assessed as DPPH radical scavenging activity at 50 uM after 20 mins; format: functional
Procedure, shortened: (§1)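 Interaction with the stable DPPH free radical in an iron-free system, with compounds at 50 μM. Readings were taken at 20 and 60 min. Each experiment was run at least in triplicate, and the standard deviation of absorbance was under 10% of the mean.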

[2] = system: Radical scavenging activity; test: Antioxidant activity assessed as DPPH radical scavenging activity at 50 uM after 60 mins; format: functional; procedure, shortened: as §1
Glycine max = test: Inhibition of soybean lipoxygenase at 100 uM
[3] = Antioxidant activity assessed as inhibition of AAPH-induced lipid peroxidation at 100 uM by UV spectrophotometry; format: functional

CC(Cc1ccc(O)c(O)c1)C(C)Cc1ccc(O)c(O)c1 (stereo not drawn)
Activity [1]: 84%
Activity [2]: 83%
inhibition (Glycine max): 40%

COc1ccc(-c2c(C)c3ccccc3oc2=O)cc1
Activity [1]: 5%
Activity [2]: 2%
inhibition [3]: 24%
inhibition (Glycine max): 62%

Cc1c(C)c2c(c(C)c1O)CCC(C)(C(=O)O)O2 (stereo not drawn)
inhibition [3]: 63%

COc1ccc(-c2c(C)c3ccccc3oc2=O)cc1OC
Activity [1]: 8%
Activity [2]: 10%
inhibition [3]: 36%
inhibition (Glycine max): 31%

COc1ccc(-c2cc3ccccc3oc2=O)cc1OC
Activity [1]: 4%
Activity [2]: 7%
inhibition [3]: 47%
inhibition (Glycine max): inactive

Cc1c(-c2ccccc2Br)c(=O)oc2ccccc12
Activity [1]: 4%
Activity [2]: 3%
inhibition [3]: 20%
inhibition (Glycine max): 6%

Cc1c(-c2ccc(Br)cc2)c(=O)oc2ccccc12
Activity [1]: 3%
Activity [2]: 4%
inhibition [3]: 70%
inhibition (Glycine max): inactive

Cc1c(-c2ccc(O)cc2)c(=O)oc2ccccc12
Activity [1]: 5%
Activity [2]: 9%
inhibition [3]: 20%
inhibition (Glycine max): inactive
